Data published in ChEMBL document CHEMBL4138257, “Long-Lasting and Fast-Acting in Vivo Efficacious Antiplasmodial Azepanylcarbazole Amino Alcohol” (ACS Med Chem Lett, 2017).
Converted amounts (≈) assume the structure as drawn. The source made the active and inactive calls. The calls are words filed in the database; no cut-off is given here.

Experiments:
[1] = Dissociation constant, pKa of the compound at pH 1.5; type: physicochemical
[2] = system: Plasmodium falciparum; assay: Antiplasmodial activity against Plasmodium falciparum 3D7 infected in human erythrocytes engrafted in NOD-SCID IL-2Rgamma null mouse assessed as reduction in blood parasitemia administered as single dose via oral gavage […] by flow cytometry; type: functional; conditions: 3D7, po
In short: (§1)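 SCID mice engrafted with human erythrocytes, infected with P. falciparum 3D7; single oral dose of 1, 3, 10 or 30 mg·kg-1 given day 3 after infection. Parasitemia measured by flow cytometry, lower limit of quantification 0.01; vehicle group n=3; chloroquine positive control. ED90 and AUC_ED90 are taken as the reduction at day 7 after infection versus vehicle-treated mice.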

[3] = system: Plasmodium falciparum; assay: Antiplasmodial activity against Plasmodium falciparum NF54 infected in human erythrocytes after 72 hrs by [3H]-hypoxanthine incorporation assay; type: functional, organism-based
[4] = system: Plasmodium falciparum; assay: Antiplasmodial activity against Plasmodium falciparum 3D7A infected in red blood cells at 2 times EC90; type: functional, organism-based
[5] = Lipophilicity, log P of the compound; type: physicochemical; conditions: octanol/water
[6] = Octanol-phosphate buffer partition co-efficient, log D of the compound at pH 7.4 after 1 hr by HPLC analysis; type: physicochemical
[7] = system: Plasmodium falciparum; assay: Antiplasmodial activity against Plasmodium falciparum K1 infected in human erythrocytes after 72 hrs by [3H]-hypoxanthine incorporation assay; type: functional, organism-based
[8] = system: Plasmodium falciparum; assay: Antiplasmodial activity against Plasmodium falciparum HB3 infected in human erythrocytes after 72 hrs by [3H]-hypoxanthine incorporation assay; type: functional, organism-based
[9] = system: Plasmodium falciparum; assay: Antiplasmodial activity against Plasmodium falciparum 7G8 infected in human erythrocytes after 72 hrs by [3H]-hypoxanthine incorporation assay; type: functional, organism-based
[10] = system: Plasmodium falciparum; assay: Antiplasmodial activity against Plasmodium falciparum TM90C2B infected in human erythrocytes after 72 hrs by [3H]-hypoxanthine incorporation assay; type: functional, organism-based
[11] = system: Plasmodium falciparum; assay: Antiplasmodial activity against Plasmodium falciparum D6 infected in human erythrocytes after 72 hrs by [3H]-hypoxanthine incorporation assay; type: functional, organism-based
[12] = system: Plasmodium falciparum; assay: Antiplasmodial activity against Plasmodium falciparum V1/S infected in human erythrocytes after 72 hrs by [3H]-hypoxanthine incorporation assay; type: functional, organism-based
[13] = system: Plasmodium falciparum; assay: Antiplasmodial activity against Plasmodium falciparum Dd2 infected in human erythrocytes after 72 hrs by [3H]-hypoxanthine incorporation assay; type: functional, organism-based
[14] = system: Plasmodium falciparum; assay: Antiplasmodial activity against Plasmodium falciparum FCB infected in human erythrocytes after 72 hrs by [3H]-hypoxanthine incorporation assay; type: functional, organism-based
[15] = Ratio of EC50 for Plasmodium falciparum K1 infected in human erythrocytes to EC50 for Plasmodium falciparum NF54 infected in human erythrocytes; type: functional
[16] = Ratio of EC50 for Plasmodium falciparum HB3 infected in human erythrocytes to EC50 for Plasmodium falciparum NF54 infected in human erythrocytes; type: functional
[17] = Ratio of EC50 for Plasmodium falciparum 7G8 infected in human erythrocytes to EC50 for Plasmodium falciparum NF54 infected in human erythrocytes; type: functional
[18] = Ratio of EC50 for Plasmodium falciparum TM90C2B infected in human erythrocytes to EC50 for Plasmodium falciparum NF54 infected in human erythrocytes; type: functional
[19] = Ratio of EC50 for Plasmodium falciparum D6 infected in human erythrocytes to EC50 for Plasmodium falciparum NF54 infected in human erythrocytes; type: functional
[20] = Ratio of EC50 for Plasmodium falciparum V1/S infected in human erythrocytes to EC50 for Plasmodium falciparum NF54 infected in human erythrocytes; type: functional
[21] = Ratio of EC50 for Plasmodium falciparum Dd2 infected in human erythrocytes to EC50 for Plasmodium falciparum NF54 infected in human erythrocytes; type: functional
[22] = Ratio of EC50 for Plasmodium falciparum FCB infected in human erythrocytes to EC50 for Plasmodium falciparum NF54 infected in human erythrocytes; type: functional
[23] = system: Plasmodium falciparum; assay: Ratio of EC90 for Plasmodium falciparum NF54 infected in human erythrocytes to EC50 for Plasmodium falciparum NF54 infected in human erythrocytes; type: functional
[24] = system: Plasmodium falciparum; assay: Antiplasmodial activity against Plasmodium falciparum 3D7A infected in red blood cells assessed as log reduction in parasite viability at 10 times EC50 after 48 hrs by [3H]-hypoxanthine incorporation assay; type: functional
In short: (§2)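 In vitro parasite reduction ratio (PRR) assay on P. falciparum 3D7A-infected erythrocytes exposed to drug at 10× or 3× EC50. Viability of treated parasites was measured by limiting serial dilution followed by monitoring of re-growth. Killing was expressed as log-unit reduction in viable parasites after 48 h.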

[25] = system: Plasmodium falciparum; assay: Antiplasmodial activity against Plasmodium falciparum 3D7A infected in red blood cells assessed as log reduction in parasite viability at 3 times EC50 after 48 hrs by [3H]-hypoxanthine incorporation assay; type: functional; in short: as §2
[26] = system: Plasmodium falciparum; assay: Antiplasmodial activity against schizont stage of Plasmodium falciparum 3D7A infected in red blood cells assessed as reduction in parasite viability at 3 to 10 times EC50 after 48 hrs by [3H]-hypoxanthine incorporation assay relative to ring stage; type: functional
[27] = Kinetic solubility of the compound in PBS at pH 7.4 after 24 hrs by HPLC analysis; type: physicochemical; conditions: read-out: Kinetic_solubility
[28] = Kinetic solubility of the compound in FaSSIF at pH 6.5 after 24 hrs by HPLC analysis; type: physicochemical; conditions: read-out: Kinetic_solubility
[29] = Kinetic solubility of the compound in FeSSIF at pH 5 after 24 hrs by HPLC analysis; type: physicochemical; conditions: read-out: Kinetic_solubility
[30] = Intrinsic clearance in human microsomes assessed per mg protein; type: ADME, Microsome
[31] = Intrinsic clearance in mouse microsomes assessed per mg protein; type: ADME, Microsome
[32] = Intrinsic clearance in rat microsomes assessed per mg protein; type: ADME, Microsome
[33] = Intrinsic clearance in monkey microsomes assessed per mg protein; type: ADME, Macaca mulatta, Microsome; conditions: rhesus monkey
[34] = Intrinsic clearance in dog microsomes assessed per mg protein; type: ADME, Canis lupus familiaris, Microsome
[35] = Apparent permeability of the compound in human Caco2 cells at 20 uM after 4 hrs in presence of human plasma by LC-MS analysis; type: ADME, cell-based; conditions: Caco-2
In short: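 Caco-2 permeability measured with human plasma in both donor and acceptor compartments to reduce non-specific binding. Papp corrected for the unbound concentration under these conditions; efflux ratio also reported.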

[36] = Efflux ratio of apparent permeability from basolateral to apical side over apical to basolateral side in human Caco2 cells at 20 uM after 4 hrs in presence of human plasma by LC-MS analysis; type: ADME, cell-based; conditions: Caco-2
In short: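 Caco-2 permeability was run with human plasma on both donor and acceptor sides to reduce non-specific binding. Apparent permeability (Papp, ×10^-6 cm/s) was corrected for the unbound concentration, and an efflux ratio was reported.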

[37] = Fraction unbound in human plasma at 1000 ng/mL by LC-MS analysis; type: ADME, cell-free
[38] = Fraction unbound in dog plasma at 1000 ng/mL by LC-MS analysis; type: ADME, cell-free, Canis lupus familiaris
[39] = Fraction unbound in rat plasma at 1000 ng/mL by LC-MS analysis; type: ADME, cell-free
[40] = Fraction unbound in mouse plasma at 1000 ng/mL by LC-MS analysis; type: ADME, cell-free
[41] = Ratio of drug uptake in human blood to plasma; type: ADME; conditions: blood and plasma
[42] = Ratio of drug uptake in mouse blood to plasma; type: ADME; conditions: blood and plasma
[43] = Stability in human hepatocytes assessed as parent compound remaining after 5 hrs; type: ADME, cell-based, Hepatocyte; conditions: read-out: Stability
In short: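 Human hepatocyte incubation extended to 5 h; parent remaining and metabolite formation assessed.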

[44] = Half life in CD1 mouse at 0.5 mg/kg, po measured for 14 days; type: ADME, organism-based; conditions: in vivo
In short: (§3)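 Single po administration, mouse dose 0.5 mg·kg-1; plasma concentrations followed to obtain Cmax time and half-life. Bioavailability derived against single iv dosing.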

[45] = Clearance in CD1 mouse at 0.2 mg/kg, iv measured for 14 days; type: ADME, organism-based; conditions: in vivo
In short: (§4)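 Single iv administration, mouse dose 0.2 mg·kg-1. CL reported in L/h/kg and as % liver blood flow; Vss in L/kg.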

[46] = Volume of distribution at steady state in CD1 mouse at 0.2 mg/kg, iv measured for 14 days; type: ADME, organism-based; conditions: in vivo, read-out: Vdss; in short: as §4
[47] = Oral bioavailability in CD1 mouse at 0.5 mg/kg measured for 14 days; type: ADME, organism-based; conditions: in vivo; in short: as §3
[48] = Half life in rat at 0.5 mg/kg, po measured for 14 days; type: ADME, organism-based; conditions: in vivo
[49] = Oral bioavailability in dog at 0.5 mg/kg measured for 14 days; type: ADME, organism-based, Canis lupus familiaris; conditions: in vivo
[50] = Oral bioavailability in rat at 0.5 mg/kg measured for 14 days; type: ADME, organism-based; conditions: in vivo
[51] = Half life in dog at 0.5 mg/kg, po measured for 14 days; type: ADME, organism-based, Canis lupus familiaris; conditions: in vivo; in short: as §3
[52] = Clearance in dog at 0.2 mg/kg, iv measured for 14 days; type: ADME, organism-based, Canis lupus familiaris; conditions: in vivo; in short: as §4
[53] = Tmax in CD1 mouse at 0.5 mg/kg, po measured for 14 days; type: ADME, organism-based; conditions: in vivo; in short: as §3
[54] = Protein binding in brain (unknown origin); type: ADME, tissue-based; conditions: read-out: PB
[55] = system: Plasmodium falciparum; assay: Antiplasmodial activity against Plasmodium falciparum 3D7 infected in human erythrocytes engrafted in NOD-SCID IL-2Rgamma null mouse assessed as reduction in blood parasitemia at 10 to 30 mg/kg, po administered as single dose via gavage measured on day 4 post treatment by flow cytometry; type: functional, organism-based
In short: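 Human-erythrocyte-engrafted SCID mice infected with P. falciparum 3D7 received one oral dose (1, 3, 10 or 30 mg·kg-1) on day 3 post-infection. Parasitemia was followed by flow cytometry, with a quantification limit of 0.01; vehicle controls n=3.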

[56] = system: Plasmodium falciparum; assay: Antiplasmodial activity against Plasmodium falciparum 3D7 infected in human erythrocytes engrafted in NOD-SCID IL-2Rgamma null mouse assessed as reduction in peripheral blood parasitemia administered as single dose via oral gavage measured on […] by flow cytometry; type: functional, organism-based; in short: as §1
[57] = Cmax in NOD-SCID IL-2Rgamma null mouse at 10 mg/kg measured up to 5 days; type: ADME, organism-based; parameters: dose 10 mg/kg; conditions: in vivo
[58] = target: Voltage-gated inwardly rectifying potassium channel KCNH2 (Homo sapiens, UniProt Q12809); assay: Inhibition of human ERG
Voltage-gated inwardly rectifying potassium channel KCNH2, sequence (Q12809 whole entry): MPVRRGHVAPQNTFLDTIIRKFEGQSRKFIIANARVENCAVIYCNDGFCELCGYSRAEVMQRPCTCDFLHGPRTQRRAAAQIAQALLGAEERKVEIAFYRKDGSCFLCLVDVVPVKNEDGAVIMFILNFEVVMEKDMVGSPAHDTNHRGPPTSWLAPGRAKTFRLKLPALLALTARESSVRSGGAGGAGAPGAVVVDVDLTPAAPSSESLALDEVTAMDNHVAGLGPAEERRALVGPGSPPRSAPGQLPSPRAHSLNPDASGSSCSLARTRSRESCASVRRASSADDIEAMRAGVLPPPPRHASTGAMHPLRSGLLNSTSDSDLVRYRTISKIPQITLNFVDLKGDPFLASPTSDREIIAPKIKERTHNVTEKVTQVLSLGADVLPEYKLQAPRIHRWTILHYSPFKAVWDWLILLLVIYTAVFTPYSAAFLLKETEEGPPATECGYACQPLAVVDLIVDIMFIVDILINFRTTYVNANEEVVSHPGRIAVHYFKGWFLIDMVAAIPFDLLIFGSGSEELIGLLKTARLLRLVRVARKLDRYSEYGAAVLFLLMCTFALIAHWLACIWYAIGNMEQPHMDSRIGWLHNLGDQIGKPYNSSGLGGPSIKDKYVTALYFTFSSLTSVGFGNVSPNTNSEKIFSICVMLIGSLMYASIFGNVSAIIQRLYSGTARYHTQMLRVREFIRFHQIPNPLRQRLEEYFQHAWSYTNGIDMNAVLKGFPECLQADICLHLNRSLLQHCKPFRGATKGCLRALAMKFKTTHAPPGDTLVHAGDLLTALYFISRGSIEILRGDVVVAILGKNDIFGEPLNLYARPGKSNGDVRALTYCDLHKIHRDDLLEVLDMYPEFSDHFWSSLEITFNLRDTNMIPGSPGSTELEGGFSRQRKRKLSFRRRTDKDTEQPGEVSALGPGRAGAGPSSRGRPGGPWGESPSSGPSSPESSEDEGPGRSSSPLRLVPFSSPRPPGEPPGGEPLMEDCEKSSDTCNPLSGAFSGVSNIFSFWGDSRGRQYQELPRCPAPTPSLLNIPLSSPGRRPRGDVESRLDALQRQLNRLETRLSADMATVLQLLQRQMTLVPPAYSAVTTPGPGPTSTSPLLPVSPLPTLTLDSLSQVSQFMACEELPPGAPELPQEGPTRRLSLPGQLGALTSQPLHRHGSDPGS

SMILES: C1CCCNCC1 [AZEPANE]
- pKa [1]: 8.05

SMILES: CCN(CC)CCCC(C)Nc1ccnc2cc(Cl)ccc12 (stereo unspecified) [CHLOROQUINE]
- ED50 [2]: 2.8 mg/kg

SMILES: O[C@H]1CNCCC[C@@H]1n1c2ccc(C(F)(F)F)cc2c2cc(C(F)(F)F)ccc21
- fEC50 [3]: 0.17 nM
- EC50 ([3]; Plasmodium falciparum, NF54): 2.4 nM
- Activity [4]: Active
- logP [5]: 4.6
- logD at 1 h [6]: 4.1
- EC50 [7]: 0.7 nM
- EC50 [8]: 2.1 nM
- EC50 [9]: 0.4 nM
- EC50 [10]: 3 nM
- EC50 [11]: 3.4 nM
- EC50 [12]: 1.3 nM
- EC50 [13]: 3.2 nM
- EC50 [14]: 3 nM
- Ratio EC50 [15]: 0.3
- Ratio EC50 [16]: 0.9
- Ratio EC50 [17]: 0.2
- Ratio EC50 [18]: 1.2
- Ratio EC50 [19]: 1.4
- Ratio EC50 [20]: 0.5
- Ratio EC50 [21]: 1.3
- Ratio EC50 [22]: 1.3
- fold change (FC) [23]: 2
- FC [24]: 4.8
- FC [25]: 4.5
- fold change (FC) [26]: 2
- pKa [1]: 8.05
- solubility kinetic at 24 h [27]: 1.5 µg/mL (≈ 3.6 µM)
- solubility kinetic at 24 h [28]: 10 µg/mL (≈ 24 µM)
- solubility kinetic at 24 h [29]: 83.5 µg/mL (≈ 201 µM)
- microsomal CLint [30]: < 10 µL/min/mg
- microsomal CLint [31]: < 10 µL/min/mg
- microsomal CLint [32]: < 10 µL/min/mg
- microsomal CLint [33]: < 10 µL/min/mg
- microsomal CLint [34]: < 10 µL/min/mg
- Papp at 4 h, 20 µM [35]: 120 ×10⁻⁶ cm/s
- efflux ratio at 4 h, 20 µM [36]: 0.8
- fraction unbound at 1000 ng/mL [37]: 0.035
- fraction unbound at 1000 ng/mL [38]: 0.013
- fraction unbound at 1000 ng/mL [39]: 0.025
- fraction unbound at 1000 ng/mL [40]: 0.026
- blood plasma ratio [41]: 1.5
- blood plasma ratio [42]: 1.6
- remaining at 5 h [43]: 96%
- half-life [44]: 86 h
- clearance [45]: 2.6 mL/min/kg
- Vd [46]: 10 L/kg
- bioavailability [47]: 97%
- half-life [48]: 160 h
- bioavailability [49]: 100%
- bioavailability [50]: 72%
- half-life [51]: 69 h
- clearance [52]: 2.98 mL/min/kg
- Tmax [53]: 6 h
- fraction unbound [54]: < 0.001
- Activity [55]: Active
- ED90 [2]: 3.6 mg/kg
- AUCED90 [56]: 2.2 µg.hr/ml/day
- Cmax [57]: 1000 nM
- IC50 [58]: 1180 nM
